In experiment [1] the test system is T1, Histone deacetylase 6 (Danio rerio), F8W4B7 [H574A].
T1 sequence (whole entry): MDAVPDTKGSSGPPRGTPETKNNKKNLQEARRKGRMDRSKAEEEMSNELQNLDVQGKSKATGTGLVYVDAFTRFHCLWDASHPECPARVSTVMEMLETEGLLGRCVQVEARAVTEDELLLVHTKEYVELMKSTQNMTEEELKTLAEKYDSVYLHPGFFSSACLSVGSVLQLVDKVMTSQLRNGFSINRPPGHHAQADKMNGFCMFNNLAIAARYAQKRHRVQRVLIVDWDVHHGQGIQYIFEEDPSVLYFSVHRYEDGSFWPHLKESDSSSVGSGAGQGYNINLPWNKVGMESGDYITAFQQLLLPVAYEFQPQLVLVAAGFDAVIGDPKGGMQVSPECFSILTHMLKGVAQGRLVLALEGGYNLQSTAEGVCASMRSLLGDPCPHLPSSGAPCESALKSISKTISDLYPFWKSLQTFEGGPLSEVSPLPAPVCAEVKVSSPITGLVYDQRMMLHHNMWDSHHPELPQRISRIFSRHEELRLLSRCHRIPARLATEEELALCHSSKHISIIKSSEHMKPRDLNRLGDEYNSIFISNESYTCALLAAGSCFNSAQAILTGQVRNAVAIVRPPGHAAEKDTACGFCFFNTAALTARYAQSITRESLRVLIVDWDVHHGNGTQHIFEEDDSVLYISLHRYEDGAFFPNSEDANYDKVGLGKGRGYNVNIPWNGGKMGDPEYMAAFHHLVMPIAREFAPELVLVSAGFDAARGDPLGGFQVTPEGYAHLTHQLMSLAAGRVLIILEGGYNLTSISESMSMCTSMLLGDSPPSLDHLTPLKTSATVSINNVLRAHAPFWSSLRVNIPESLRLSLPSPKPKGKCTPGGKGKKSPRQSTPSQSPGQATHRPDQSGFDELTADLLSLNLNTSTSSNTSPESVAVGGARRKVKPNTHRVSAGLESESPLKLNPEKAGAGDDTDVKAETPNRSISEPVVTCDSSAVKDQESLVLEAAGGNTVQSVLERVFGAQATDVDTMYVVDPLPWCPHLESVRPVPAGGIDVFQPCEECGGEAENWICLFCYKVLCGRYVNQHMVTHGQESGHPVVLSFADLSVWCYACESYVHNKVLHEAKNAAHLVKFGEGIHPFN
In words: Irreversible inhibition of Danio rerio HDAC6 H574A mutant catalytic domain 2 assessed as enzyme catalysed ring opening by measuring reduction in 2-(Benzylamino)pyrimidine-5-carbohydrazide formation at 100 uM incubated overnight by LC-MS analysis. Put shortly:
(§1)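 Zebrafish HDAC6 CD2 mutants were made by site-directed mutagenesis and expressed in BL21(DE3). Enzyme at 50 μM was incubated overnight with 100 μM inhibitor in 50 mM HEPES pH 7.5, 100 mM KCl, 1 mM TCEP, 5% glycerol; an enzyme-free control was included. Protein was methanol-precipitated and filtered, and products were analysed by C18 UPLC-MS with a 2-min gradient.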

Experiment [2] shares this test system. In words: Irreversible inhibition of Danio rerio HDAC6 H574A mutant catalytic domain 2 assessed as enzyme catalysed ring opening by measuring reduction in 2-(Benzylamino)-N'-(2,2-difluoroacetyl)pyrimidine-5-carbohydrazide formation at 100 uM incubated overnight by LC-MS analysis. In short, it runs like this:
as §1

For experiment [3] the test system is unchanged. In words: Irreversible inhibition of Danio rerio HDAC6 H574A mutant catalytic domain 2 assessed as enzyme catalysed ring opening by measuring reduction in 2-(benzylamino)-N'-(2,2,2-trifluoroacetyl)pyrimidine-5-carbohydrazide formation at 100 uM incubated overnight by LC-MS analysis. In short, it runs like this: as §1
For experiment [4], the system named is T2, Histone deacetylase 6 (Danio rerio), F8W4B7 [Y745F].
T2 sequence (whole entry): T1 sequence (whole entry) with A574H, Y745F
In words: Irreversible inhibition of Danio rerio HDAC6 Y745F mutant catalytic domain 2 assessed as enzyme catalysed ring opening by measuring reduction in 2-(benzylamino)-N'-(2,2,2-trifluoroacetyl)pyrimidine-5-carbohydrazide formation at 100 uM incubated overnight by LC-MS analysis. In short, it runs like this:
as §1

The structures appear in SMILES notation. Where a chain is given by its changes, count along the chain named. Active and inactive are the calls of the source. The calls are words filed in the database; no cut-off is given here.

`FC(F)c1nnc(-c2cnc(NCc3ccccc3)nc2)o1`: the inhibition result in experiment [1], in experiment [2] and in experiment [3] was “Active” each time. For the same compound, in experiment [4], the inhibition result was “inactive”.

Take `FC(F)(F)c1nnc(-c2cnc(NCc3ccccc3)nc2)o1`: the inhibition entry in experiment [1], in experiment [2] and in experiment [3] was “Active” each time. Besides, the inhibition result in experiment [4] was “inactive”.

Source of the values: ChEMBL document CHEMBL5365542, “Difluoromethyl-1,3,4-oxadiazoles Are Selective, Mechanism-Based, and Essentially Irreversible Inhibitors of Histone Deacetylase 6” (J Med Chem, 2023).
